Compounds with a hit are over-represented: about 2.9% of the library has one in this group of screens.
NR1D1 modulator – Rev-erb alpha (human) modulation. P20393. activity, % at 10 µM. Rev-erbα–FITC-DNA binding, fluorescence polarization, 90 min. hit rate 0.79% among 370,000;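 active means activity above about 14%, limit read from the data; passing the limit was not always enough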
Target sequence (P20393 whole entry, looked up): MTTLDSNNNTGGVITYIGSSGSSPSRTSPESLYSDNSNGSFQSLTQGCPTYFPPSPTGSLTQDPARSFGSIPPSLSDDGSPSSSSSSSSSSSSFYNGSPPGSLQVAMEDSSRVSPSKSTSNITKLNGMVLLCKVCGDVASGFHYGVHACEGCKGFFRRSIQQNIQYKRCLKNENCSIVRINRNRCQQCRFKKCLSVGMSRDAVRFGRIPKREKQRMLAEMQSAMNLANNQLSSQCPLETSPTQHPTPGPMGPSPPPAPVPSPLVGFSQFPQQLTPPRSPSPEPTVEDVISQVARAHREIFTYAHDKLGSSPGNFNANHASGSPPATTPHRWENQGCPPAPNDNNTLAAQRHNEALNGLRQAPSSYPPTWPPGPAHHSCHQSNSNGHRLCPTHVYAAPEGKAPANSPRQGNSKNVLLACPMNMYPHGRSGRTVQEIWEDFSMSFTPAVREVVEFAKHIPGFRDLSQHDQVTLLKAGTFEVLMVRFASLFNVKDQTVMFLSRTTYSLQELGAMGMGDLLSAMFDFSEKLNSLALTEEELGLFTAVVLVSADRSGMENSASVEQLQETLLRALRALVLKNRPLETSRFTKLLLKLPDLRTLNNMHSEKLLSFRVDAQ
MIN6 prolif-1 – induces beta-cell replication in MIN6 cells; MIN6 cells proliferation, ATPlite luminescence, 48 h; cells starved in 0.2% serum; 100% = growth in 10% serum; proliferation, % at 10 µM; hit rate 0.29% among 330,000; AID 2380;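 active means compounds whose signal lies at least 3.5 SD above the mean of all wells on their plate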
PG9 binder – binds the HIV-1 gp120 antibody PG9 | TR-FRET gp120-PG9 antibody binding | hit rate 0.43% among 360,000 | inhibition, % at 6.7 µM; in the data active means inhibition above about 8.5%
TAG inh – triacylglycerol accumulation inhibition; inhibition, % at 12.5 µM; H9c2 cells, Nile Red lipid (TAG) fluorescence; cells loaded with 200 µM oleic acid; hit rate 0.66% among 230,000;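 active means pattern-corrected inhibition of lipid staining of at least 50% with the nuclear-stain viability signal not falling by more than 50%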
hiPSC survival – enhancers of human iPSC single-cell survival; hiPSC single-cell survival, ATPlite luminescence; 100% = ROCK inhibitor wells, 0% = DMSO; hit rate 0.044% among 360,000; survival enhancement, % at 20 µM; in the data active means survival enhancement above about 18%;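 further: cells exposed to compounds for 16 hours before the ATP read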
T cruzi repl – T. cruzi replication inhibition; T. cruzi beta-gal in NIH3T3, luminescence, 90 h; inhibition, % (concentration not given with the values); hit rate 1.4% among 300,000; AID 1885;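 active means mean inhibition across valid replicates above about 55%, limit read from the data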;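 further: signal also drops with host cell toxicity which is not excluded here; higher percent means less beta-gal luminescence so fewer parasites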
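assay system = mouse NIH/3T3 fibroblasts infected with β-gal-expressing T. cruzi Tulahuen C4 | input = 5,000 NIH/3T3 host cells per well | buffer or medium = DMEM plus 2% FBS | timing = 3 h host attachment, then at least 90 h co-culture | measured by = GalScreen luminescence, 60 min | evaluation = luminescence reflecting intracellular parasite burden, expressed as percent inhibition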
MIN6 prolif-2 – confirmation of inducers of beta-cell replication in MIN6 cells; MIN6 beta-cell proliferation, ATPlite luminescence, 48 h; cells kept in 0.2% serum; scaled between 0.2% and 10% serum; proliferation increase, % at 50 µM; 920 tested, under 10 active; shares compounds with MIN6 prolif-1;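 active means proliferation increase above 40% at any of the four tested concentrations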
Each line names hits and unclear results; the compound was inactive in the other large screens (follow-up assays come after a bar, where shown).

CC(NCc1ccccc1)C1COc2ccccc2O1 (centres undefined)	MIN6 prolif-1 5.5 | MIN6 prolif-2 inactive
CCCCn1c(SCC(=O)c2cc(OC)ccc2OC)nc2cc(S(N)(=O)=O)ccc21	MIN6 prolif-1 0.0 | MIN6 prolif-2 inactive
CCOc1ccccc1N1CCN(C(=O)c2ccc(OCC(=O)N3CCOCC3)c(OC)c2)CC1	MIN6 prolif-1 14 | MIN6 prolif-2 inactive
Cc1ccc(C)c(N(C(=O)c2ccco2)C(C(=O)NC2CCCC2)c2ccco2)c1 (centres undefined)	MIN6 prolif-1 5.7 (no result: TAG inh) | MIN6 prolif-2 inactive
COc1ccc(CCNC(=O)CSc2ncc(C(=O)Nc3ccccc3)c(=O)n2C)cc1	none
Cc1nc(NC(=O)c2ccccc2)sc1-c1csc(NCc2ccccc2)n1	none
CC(=O)N1N=C(c2ccc(Cl)cc2)OC12CCCC2	MIN6 prolif-1 7.3 | MIN6 prolif-2 inactive
CC1Cc2nc(SCC(=O)OCc3ccccc3)n(C)c(=O)c2S1 (centres undefined)	MIN6 prolif-1 15 | MIN6 prolif-2 inactive
O=C(c1ccc2c(=O)n(Cc3ccccc3)c(=S)[nH]c2c1)N1CCOCC1	none (no result: TAG inh)
CC1(C(=O)Nc2ccc3nc[nH]c3c2)CCN1C(=O)C/C=C/c1ccccc1 (centres undefined)	none (no result: MIN6 prolif-1, T cruzi repl)
Cc1nc2c(c(C)nn2-c2ccccc2)c(C)c1CCC(=O)Nc1ccc(CN2CCCC2)cc1	none
COc1cccc(-c2nnc3n2N=C(c2cc(OC)ccc2OC)CS3)c1	MIN6 prolif-1 8.0 | MIN6 prolif-2 inactive
Cc1ccc(C(=O)NCCN2CCOCC2)c(Cl)c1	MIN6 prolif-1 6.0 (no result: TAG inh) | MIN6 prolif-2 inactive
C#CCCc1cocc1/C=[N+](\[O-])c1ccc(C(=O)OCC)cc1	none (no result: T cruzi repl)
CC(C)CC(c1nnnn1C(C)C)N1CCN(c2ccccc2)CC1 (centres undefined)	MIN6 prolif-1 7.3 (no result: TAG inh) | MIN6 prolif-2 inactive
CC(C)=CC/C=C1\CCC(C(=O)O)C(C(=O)O)C1 (centres undefined)	MIN6 prolif-1 5.5 (no result: TAG inh) | MIN6 prolif-2 inactive
CN(C)S(=O)(=O)c1cccc(NC(=O)COc2ccccc2C(=O)NCc2ccccc2)c1	MIN6 prolif-1 13 (no result: T cruzi repl) | MIN6 prolif-2 inactive
O=C1/C(=C/c2cccnc2)CC/C1=C\c1cccnc1	none
Cc1noc(C)c1C(=O)OCC(=O)Nc1ccc(N2CCOCC2)cc1	none (no result: T cruzi repl)
O=C(Nc1c(Cl)cc(Cl)cc1C(=O)NCCN1CCOCC1)c1ccc(Cl)cc1Cl	MIN6 prolif-1 8.7 (no result: TAG inh) | MIN6 prolif-2 inactive
CSc1ncc2c(=O)[nH]c(-c3ccccc3)nc2n1	none (no result: TAG inh)
CC(C)c1nc2c([nH]1)c(=O)n(C)c(=O)n2C	none (no result: TAG inh)
O=C(NCc1cccs1)c1cccnc1Cl	MIN6 prolif-1 0.0 (no result: TAG inh) | MIN6 prolif-2 inactive
Cc1nnc2ccc(-c3ccc(NC(=O)c4ccc(Cl)nc4)cc3)nn12	MIN6 prolif-1 8.5 (no result: NR1D1 modulator, PG9 binder, TAG inh, hiPSC survival) | MIN6 prolif-2 inactive
O=C(Nc1ccc(S(=O)(=O)O)cc1)c1ccc2c(c1)S(=O)(=O)c1ccccc1C2=O	MIN6 prolif-1 14 | MIN6 prolif-2 inactive
Cc1cc2nn(-c3ccc(Cl)cc3)nc2cc1N	none (no result: TAG inh)
Cc1ccc(NC(=S)N(CCCN2CCCC2)Cc2cccn2Cc2ccc(Cl)cc2)cc1C	none
O=C(N/N=C/c1cc2c(cc1Cl)OCO2)c1cccc(Br)c1	MIN6 prolif-1 11 (no result: TAG inh) | MIN6 prolif-2 inactive
CN(C)c1nc(N(C)C)nc(N(C#N)CCOc2ccccc2)n1	MIN6 prolif-1 9.9 (no result: TAG inh, T cruzi repl) | MIN6 prolif-2 inactive
Cc1ccc(SCCC(=O)N2CCOCC2)cc1	MIN6 prolif-1 5.1 (no result: TAG inh) | MIN6 prolif-2 inactive
O=C(Nc1ccccc1)c1ccc(N2CCN(c3ccccn3)CC2)c(S(=O)(=O)N2CCOCC2)c1	none (no result: TAG inh)
C#CCOC(=O)c1ccc(-n2cncn2)nc1	MIN6 prolif-1 5.9 | MIN6 prolif-2 inactive
CCN1C(=O)N(CC)C2C1N(C(C)=O)C(=O)N2C(C)=O (centres undefined)	MIN6 prolif-1 8.2 | MIN6 prolif-2 inactive
FC(F)Sc1nnc(-c2cccs2)n1-c1ccccc1	MIN6 prolif-1 9.6 (no result: TAG inh) | MIN6 prolif-2 inactive
CC1CCN(CC(=O)Nc2nc(-c3ccccc3)cs2)CC1	MIN6 prolif-1 6.2 (no result: TAG inh) | MIN6 prolif-2 inactive
O=C(O)c1cccc(CN2C(=O)c3ccccc3C2=O)c1	none (no result: TAG inh)
CN(C)/C=N/c1c(C#N)cnn1-c1ncnc2sc(-c3ccccc3)cc12	MIN6 prolif-1 12 (no result: TAG inh) | MIN6 prolif-2 inactive
CC(=O)Nc1ccc(NC2=C(Cl)C(=O)c3ccccc3C2=O)cc1	T cruzi repl inconclusive (no result: TAG inh, hiPSC survival)
C[C@@H](O)C1NC(=O)[C@H](CCCCN)NC(=O)c2cc([N+](=O)[O-])cc(F)c2NCCCC[C@@H](C(N)=O)NC1=O (some centres undefined)	MIN6 prolif-1 9.7 (no result: NR1D1 modulator, PG9 binder) | MIN6 prolif-2 inactive
OCc1ccnc2oc3ccccc3c12	none
Cc1cccc(-n2ncc3c(=O)[nH]c(SCC(=O)N4CC(=O)Nc5ccccc54)nc32)c1	MIN6 prolif-1 11 (no result: T cruzi repl) | MIN6 prolif-2 inactive
O=C(NCc1n[nH]c(=S)n1Cc1ccccc1)c1ccc(Cl)cc1Cl	none
CCc1nnc(NC(=O)c2ccc3c(=O)n4c(nc3c2)CCCCC4)s1	none
CC(C)(C)OC(=O)N1CCCC(C(=O)Nc2cccc(C(=O)NCc3ccccc3)c2)C1 (centres undefined)	none (no result: MIN6 prolif-1, T cruzi repl)
O=C(CN(C(=O)CCC(=O)Nc1ccccn1)c1cccc(F)c1)NCc1ccc(F)cc1	none (no result: TAG inh)
O=C(CSc1nc2[nH]ncc2c(=O)[nH]1)Nc1cc(C(F)(F)F)ccc1Cl	none (no result: MIN6 prolif-1, T cruzi repl)
COc1ccc(-c2nnc(-c3ccc(Br)o3)o2)cc1OC	MIN6 prolif-1 7.2 | MIN6 prolif-2 inactive
O=C(O)c1cccc(S(=O)(=O)Nc2ccc3[nH]c(=O)[nH]c3c2)c1	none
O=C(O)C1CCCCC1C(=O)NCCCc1ccccc1 (centres undefined)	MIN6 prolif-1 9.0 | MIN6 prolif-2 inactive
CCc1nc(CN2CCN(Cc3ccc(F)c(F)c3)C(CCO)C2)c(C)[nH]1 (centres undefined)	MIN6 prolif-1 8.6 | MIN6 prolif-2 inactive
COC(=O)c1ccccc1S(=O)(=O)N1CCC(C(=O)OC(C)C(=O)Nc2ccccc2OC)CC1 (centres undefined)	none (no result: T cruzi repl)
O=C(CSc1nnc(-c2cccs2)o1)OC1CCCCC1	none (no result: TAG inh)
O=C(Nc1ccc(Cl)cc1Cl)c1n[nH]c(Cn2cncn2)n1	none (no result: TAG inh)
CN(Cc1cccs1)C(=O)COc1cccc2c1OC(C)(C)C2	MIN6 prolif-1 9.9 (no result: T cruzi repl) | MIN6 prolif-2 inactive
CCOC(=O)CC(=O)CSc1nc(C)nc2c1oc1ccccc12	none
Cc1ccc(-c2cn(-c3ccccc3)c(SCC(N)=O)n2)cc1C	MIN6 prolif-1 7.6 (no result: TAG inh) | MIN6 prolif-2 inactive
Cc1ccccc1OCC(=O)NC1CCCCCCC1	MIN6 prolif-1 6.0 (no result: TAG inh) | MIN6 prolif-2 inactive
